Series [1] in a line: Biodistribution in kidney of Balb/c mouse xenografted with human DU-145 cells assessed as radioactivity at 37 kBq, iv and measured upto 24 hrs post-injection by gamma counter analysis. It counts as ADME, organism-based. The note with it: in vivo. Put shortly: (§1)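 About 5 × 10⁶ DU-145 cells injected sc into the right dorsum of 4-week-old male BALB/c nude mice. Sacrificed at 1 and 24 h. Gamma counting, expressed as % injected dose, mean ± SD.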
For orientation: Xenograft models place foreign cells or tissue in a host animal.

Series [2] in a line: Biodistribution in liver of Balb/c mouse xenografted with human DU-145 cells assessed as radioactivity at 37 kBq, iv and measured upto 24 hrs post-injection by gamma counter analysis. It counts as ADME, organism-based. The note with it: in vivo. Put shortly: as §1
Series [3] is described as follows: Biodistribution in lung of Balb/c mouse xenografted with human DU-145 cells assessed as radioactivity at 37 kBq, iv and measured upto 24 hrs post-injection by gamma counter analysis. To be noted: in vivo. Format: ADME, organism-based. Put shortly:
as §1

Series [4] can be described thus: Drug uptake in tumor of Balb/c mouse xenografted with human DU-145 cells assessed as radioactivity at 37 kBq, iv and measured upto 24 hrs post-injection by gamma counter analysis. Format: ADME, organism-based, Neoplasm. The note with it: in vivo. Put shortly:
as §1

The target of series [5] is T1, Sigma intracellular receptor 2 (Rattus norvegicus, UniProt Q5U3Y7).
T1 sequence (Q5U3Y7 whole entry): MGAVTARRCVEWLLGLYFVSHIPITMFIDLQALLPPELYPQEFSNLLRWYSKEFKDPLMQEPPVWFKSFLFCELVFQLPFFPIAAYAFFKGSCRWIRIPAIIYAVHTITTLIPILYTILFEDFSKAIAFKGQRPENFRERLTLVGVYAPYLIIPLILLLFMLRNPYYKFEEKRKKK
Kind of series: Displacement of [3H]DTG from sigma-2 receptor in Sprague-Dawley rat liver membrane incubated for 90 mins in presence of by liquid scintillation counter analysis (+)-pentazocine by liquid scintillation counter analysis. It counts as cell membranes. (In general: Loss of bound radioactivity is the signal in a displacement assay; it reports binding, not function.)

Series [6] addresses Sigma non-opioid intracellular receptor 1 (Rattus norvegicus, UniProt Q9R0C9). Description: Displacement of (+)-[3H]pentazocine from sigma-1 receptor in Sprague-Dawley rat cerebral membrane incubated for 90 mins by liquid scintillation counter analysis. It counts as cell membranes, Cerebrum.
The nature of series [7]: Stability of the compound in pH 7.4 phosphate buffer assessed as parent compound remaining at 22 to 82 kBq incubated for 24 hrs by RP-HPLC analysis. Format: physicochemical. The note with it: dose 22-82 kBq, read-out: Stability.
Series [8] in a line: Drug uptake in tumor of Balb/c mouse xenografted with human DU-145 cells assessed as radioactivity at 37 kBq, iv and measured after 1 hrs post-injection by gamma counter analysis. Format: ADME, organism-based, Neoplasm. To be noted: in vivo. Put shortly: as §1
The nature of series [9]: Metabolic stability in mouse plasma assessed parent compound remaining at 74 to 93 kBq incubated for 1 hrs by RP-HPLC analysis. Format: ADME, cell-free. The note with it: dose 74-93 kBq, read-out: Stability. Put shortly: (§2)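 Ice-cold acetonitrile added, centrifuged 1700 g for 15 min at 4 °C, filtered 0.45 μm. Intact tracer measured by RP-HPLC; mean ± SD of three samples.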

Series [10] can be described thus: Metabolic stability in mouse plasma assessed parent compound remaining at 74 to 93 kBq incubated for 24 hrs by RP-HPLC analysis. Format: ADME, cell-free. To be noted: dose 74-93 kBq, read-out: Stability. Put shortly: as §2
Series [11] in a line: Drug uptake in human DU-145 cells assessed as radioactivity at 3.7 kBq incubated for 15 to 120 mins. Format: ADME, cell-based. The note with it: time 15-120 min. Put shortly: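 DU-145 cells grown in RPMI 1640 with 10% FBS, seeded and pre-incubated 24 h. Washed with ice-cold PBS, lysed in 1 M NaOH, counted and normalized to BCA protein. Mean ± SD.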
Series [12] can be described thus: 1-Octanol/PBS partition coefficient, logP of the compound at pH 7.4 by shake flask method. It counts as physicochemical. Put shortly: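 Radioiodinated tracer partitioned between 1-octanol and 0.1 M phosphate buffer pH 7.4 by shake-flask. Ratio of radioactivity in octanol to that in buffer, expressed as log P. Mean ± SD of four samples.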
Series [13] in a line: Biodistribution in ddY mouse blood assessed as blood clearance by measuring radioactivity at 18 to 33 kBq, iv […] and measured upto 24 hrs post-injection by gamma counter analysis. Format: ADME, organism-based. The note with it: in vivo, dose 18-33 kBq. Put shortly: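 Male ddY mice, 6 weeks old, 28–30 g. Sacrificed at 10, 30 min, 1, 4, 8 and 24 h postinjection. Tissue radioactivity counted in a gamma counter.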

A short description of series [14]: Biodistribution in ddY mouse neck assessed as radioactivity at 18 to 33 kBq, […] by gamma counter analysis. Format: ADME, organism-based. The note with it: in vivo, iv, dose 18-33 kBq.
The nature of series [15]: Drug uptake in thyroid gland of Balb/c mouse xenografted with human DU-145 cells at 50 MBq, iv and measured after 24 hrs post-injection by SPECT/CT analysis. It counts as ADME, organism-based. To be noted: in vivo. Put shortly: (§3)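 DU-145 sc xenografts in BALB/c nude mice. HPLC-purified 123I-tracer given iv, 50 MBq or 38 MBq per tracer. Small-animal SPECT/CT at 24 h postinjection, 0.8 mm voxels.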

Series [16] in a line: Drug uptake in tumor of Balb/c mouse xenografted with human DU-145 cells at 50 MBq, iv and measured after 24 hrs post-injection by SPECT/CT analysis. The note with it: in vivo. It counts as ADME, organism-based, Neoplasm. Put shortly:
as §3

A short description of series [17]: Drug uptake in pancreas of Balb/c mouse xenografted with human DU-145 cells at 50 MBq, iv and measured after 24 hrs post-injection by SPECT/CT analysis. It counts as ADME, organism-based. The note with it: in vivo. Put shortly:
as §3

Series [18] is described as follows: Drug uptake in pancreas of Balb/c mouse xenografted with human DU-145 cells at 38 MBq, iv and measured after 24 hrs post-injection by SPECT/CT analysis. It counts as ADME, organism-based. To be noted: in vivo. Put shortly: as §3
The nature of series [19]: Drug uptake in tumor of Balb/c mouse xenografted with human DU-145 cells at 38 MBq, iv and measured after 24 hrs post-injection by SPECT/CT analysis. It counts as ADME, organism-based, Neoplasm. The note with it: in vivo. Put shortly:
as §3

Series [20] in a line: Drug uptake in thyroid gland of Balb/c mouse xenografted with human DU-145 cells at 38 MBq, iv and measured after 24 hrs post-injection by SPECT/CT analysis. It counts as ADME, organism-based. The note with it: in vivo. Put shortly:
as §3

By Ki is commonly meant a dissociation constant, usually derived from enzyme kinetics or from competition with a known ligand. A word on the logD: it is lipophilicity at a set pH, counting ionised and neutral species.

Sequence of Sigma non-opioid intracellular receptor 1 (Q9R0C9 whole entry): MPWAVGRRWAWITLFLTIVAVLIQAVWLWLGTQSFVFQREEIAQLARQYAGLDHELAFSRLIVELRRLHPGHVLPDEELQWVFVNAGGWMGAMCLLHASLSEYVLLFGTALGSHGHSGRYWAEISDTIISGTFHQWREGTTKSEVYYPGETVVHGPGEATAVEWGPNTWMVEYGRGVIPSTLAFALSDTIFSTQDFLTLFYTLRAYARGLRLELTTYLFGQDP

In the case of `O[C@H]1CCCC[C@@H]1N1CCC(c2ccc([125I])cc2)CC1`, the Drug uptake entry in series [1], in [2], in [3] and in series [4] was “Active” in each case.
Regarding `O[C@H]1CCCC[C@@H]1N1CCN(CCc2ccccc2Br)CC1` (relative stereo), the Ki amounted to 41.8 nM in [5] and 10.2 nM in series [6].
On the same counts, the results for `O[C@H]1CCCC[C@@H]1N1CCN(CCCc2cccc(Br)c2)CC1` (relative stereo) are 22.2 nM and 7.7 nM.
In the case of `O[C@H]1CCCC[C@@H]1N1CCN(CCc2cccc(Br)c2)CC1` (relative stereo), the figures for the Ki in series [5] and in series [6] were 25.1 nM and 17.2 nM, respectively.
On the same counts, the results for `O[C@H]1CCCC[C@@H]1N1CCN(CCCc2ccc(Br)cc2)CC1` (relative stereo) are 26 nM and 4.4 nM.
As to `O[C@H]1CCCC[C@@H]1N1CCN(CCCc2ccc([125I])cc2)CC1` (relative stereo), the Drug uptake result in [1], in series [2], in [3] and in [4] was “Active” in each case.
Turning to `O[C@H]1CCC[C@@H]1N1CCN(CCc2cccc(I)c2)CC1` (relative stereo), the Ki in series [5] amounted to 73.6 nM; in [6], 7.9 nM.
`O[C@H]1CCC[C@@H]1N1CCN(CCCc2cccc([125I])c2)CC1` (relative stereo): the remaining at 24 h is 96.3% in [7] and 94.8% in series [10]. Further, the Drug uptake result in series [8], in series [11], in [4], in [13] and in [14] was “Active” in each case. In addition, the remaining at 1 h in series [9] amounted to 96.5%. Also, the logD in series [12] was 2.5.
`O[C@H]1CCC[C@@H]1N1CCN(CCCc2cccc(I)c2)CC1` (relative stereo): the values for the Ki in series [5] and in series [6] were 16.9 nM and 14.6 nM, respectively.
Regarding `O[C@H]1CCC[C@@H]1N1CCN(CCc2cccc([123I])c2)CC1` (relative stereo), the Drug uptake entry in [15], in series [16] and in [17] was “Active” throughout.
With `O[C@H]1CCC[C@@H]1N1CCN(CCc2cccc([125I])c2)CC1` (relative stereo), the results for the remaining at 24 h in series [7] and in [10] were 96.9% and 81.3%, respectively. The Drug uptake result in [8], in series [11], in [4], in series [13] and in series [14] was “Active” each time. For the same molecule, in [9], the remaining at 1 h was determined as 95.6%. Further, the logD in series [12] was determined as 2.08.
As for `O[C@H]1CCC[C@@H]1N1CCN(CCCc2ccccc2Br)CC1` (relative stereo), the Ki in series [5] worked out at 116 nM; in [6] it was 37.1 nM.
On to `O[C@H]1CCCC[C@@H]1N1CCN(CCc2ccc(Br)cc2)CC1` (relative stereo), for which the Ki was 44.5 nM in series [5] and 9.8 nM in series [6].
Regarding `O[C@H]1CCC[C@@H]1N1CCN(CCCc2cccc([123I])c2)CC1` (relative stereo), the Drug uptake entry in [18], in series [19] and in [20] was “Active” throughout.
On to `O[C@H]1CCCC[C@@H]1N1CCN(CCCc2ccccc2Br)CC1` (relative stereo), for which the Ki was determined as 32.5 nM in series [5] and 19.4 nM in series [6].
The corresponding values for `O[C@H]1CCC[C@@H]1N1CCN(CCCc2cccc(Br)c2)CC1` (relative stereo) are 8.1 nM and 4.8 nM.
Regarding `O[C@H]1CCC[C@@H]1N1CCN(CCc2ccccc2Br)CC1` (relative stereo), the Ki was determined as 371 nM in [5] and 21.5 nM in series [6].
On the same counts, the results for `O[C@H]1CCC[C@@H]1N1CCN(CCc2cccc(Br)c2)CC1` (relative stereo) are 138 nM and 12.4 nM.
Turning to `O[C@H]1CCC[C@@H]1N1CCN(CCCc2ccc(Br)cc2)CC1` (relative stereo), the Ki in [5] is 12.6 nM; in series [6], 8.1 nM.
Regarding `O[C@H]1CCC[C@@H]1N1CCN(CCc2ccc(Br)cc2)CC1` (relative stereo), the Ki turned out to be 148 nM in series [5] and 9.9 nM in series [6].

Values taken from ChEMBL document CHEMBL5104174, “Development of tumor-targeting aza-vesamicol derivatives with high affinity for sigma receptors for cancer theranostics” (RSC Med Chem, 2022).
